# Assay outcomes as filed in PubChem BioAssay.
# M1 PAM – positive allosteric modulators of human M1 muscarinic receptor | P11229 | CHO-K1 hM1, Fluo-8 calcium fluorescence, ACh EC20; 0% = ACh EC20, 100% = maximal ACh | activation, % at 3 µM | hit rate 0.088% among 360,000; in the data active means activation above about 19%, passing the limit was not always enough
# m5-HT2A agonist – mouse HTR2A agonism via beta-arrestin recruitment; P35363; activation, % at 7.6 µM; hit rate 0.66% among 360,000; CHO-K1 mHTR2A beta-arrestin complementation, luminescence; percent of 30 µM serotonin response;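 active means activation above a run cutoff, the mean activation of all tested compounds plus 3 SD, cut at about 14% in these data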;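 further: 0% = plate median of compound wells and 100% = 30 µM serotonin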
# Target sequence (P35363 whole entry, looked up): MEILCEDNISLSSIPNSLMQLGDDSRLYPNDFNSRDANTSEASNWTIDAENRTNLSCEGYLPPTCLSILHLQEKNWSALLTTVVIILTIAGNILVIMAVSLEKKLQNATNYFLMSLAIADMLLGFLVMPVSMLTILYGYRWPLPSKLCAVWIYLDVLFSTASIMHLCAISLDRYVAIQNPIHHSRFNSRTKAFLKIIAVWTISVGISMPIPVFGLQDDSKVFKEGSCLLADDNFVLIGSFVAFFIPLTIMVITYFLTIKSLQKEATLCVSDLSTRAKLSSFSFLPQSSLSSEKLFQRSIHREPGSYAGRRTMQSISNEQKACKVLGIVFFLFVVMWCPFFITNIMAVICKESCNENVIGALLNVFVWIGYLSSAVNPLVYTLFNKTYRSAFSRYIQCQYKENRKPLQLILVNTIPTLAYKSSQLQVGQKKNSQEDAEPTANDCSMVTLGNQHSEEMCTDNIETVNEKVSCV
# CHRM1 antagonist – antagonists of human M1 muscarinic receptor. CHO-K1 hM1, Fluo-8 calcium fluorescence, ACh EC80 antagonist. inhibition, % at 3 µM. hit rate 1.3% among 360,000. AID 588852;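 active means percent inhibition above its own plate's cutoff, namely the mean of that plate's compound wells plus 3 SD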;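 further: peak over basal fluorescence ratio during 140 s after agonist addition; 0% = ACh EC80 plus DMSO and 100% = DMSO alone without agonist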
# M1 ag – human M1 muscarinic receptor agonism; CHO-K1 hM1, Fluo-8 calcium fluorescence, agonist mode; 0% DMSO, 100% acetylcholine EC100; hit rate 0.33% among 360,000; activation, % at 3 µM; AID 588814;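 active means activation above the run's mean compound activation plus 3 SD, cut at about 16% in these data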;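 further: peak over basal fluorescence ratio within a 140 s kinetic read after compound addition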
# TAAR1 antagonist – human TAAR1 antagonism; CHO RD-HGA16 TAAR1, Fluo-8 calcium fluorescence, antagonist; inhibition, % at 3 µM; hit rate 1.5% among 360,000;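 active means inhibition above a per-plate cutoff, the mean inhibition of test compounds on that plate plus 3 SD, cut at about 49% in these data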;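 further: 0% = DMSO plus EC80 beta-PEA response and 100% = DMSO alone without agonist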
# Target sequence (Q96RJ0 whole entry, looked up): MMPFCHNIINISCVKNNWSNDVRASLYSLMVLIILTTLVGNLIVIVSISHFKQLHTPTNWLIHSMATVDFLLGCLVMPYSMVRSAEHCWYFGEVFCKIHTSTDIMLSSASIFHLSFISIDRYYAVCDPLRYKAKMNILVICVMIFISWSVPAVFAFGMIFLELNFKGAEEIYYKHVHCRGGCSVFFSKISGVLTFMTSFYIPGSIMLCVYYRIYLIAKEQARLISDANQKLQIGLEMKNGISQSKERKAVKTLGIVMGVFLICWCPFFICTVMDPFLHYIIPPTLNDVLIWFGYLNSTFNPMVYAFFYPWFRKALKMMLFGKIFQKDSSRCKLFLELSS
#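 Assay system: RD-HGA16 CHO cells with stable hTAAR1 and Gα16 / Reagent: EC80 β-phenethylamine stimulus / Doses: 3 µM, single point / Timing: dye loading 75 min at 37 °C, then 30 min room temperature / Measured by: Fluo-8 intracellular calcium dye fluorescence, real-time kinetic reads / Controls: vehicle wells and EC80 agonist wells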
# TAAR1 agonist – human TAAR1 agonism; CHO RD-HGA16 TAAR1, Fluo-8 calcium fluorescence; vehicle wells 0%, saturating PEA agonist 100%; activation, % at 3 µM; hit rate 0.99% among 360,000;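 active means activation above the mean activation of all test compounds in the run plus 3 SD, cut at about 38% in these data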
#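 Test system: RD-HGA16 (CHO) cells co-expressing Gα16 and hTAAR1 | Doses: Single dose, 3 µM | Schedule: 17-24 h seeding, 75 min 37 °C dye, 30 min RT | Evaluation: % activation from peak over basal fluorescence ratio, DMSO-to-PEA scaled | Technique: Kinetic Fluo-8 calcium fluorescence | Benchmarks: Low control DMSO, high control PEA (EC100)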
# nonsel antag count – nonselective antagonism, TAAR1 counter-screen; shares compounds with TAAR1 antagonist; counterscreen cell line, calcium fluorescence, antagonist mode; inhibition, % at 3 µM; hit rate 77% among 2,400; in the data active means inhibition above about 22%;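 further: CHO-Ga16 host cells stimulated with ATP at an EC80 level; 0% = agonist EC80 plus vehicle and 100% = vehicle without agonist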
# TAAR1 antag conf – human TAAR1 antagonism, confirmed; shares compounds with TAAR1 antagonist; TAAR1-expressing cells, fluorescence antagonist read-out; inhibition, % at 3 µM; hit rate 40% among 2,400; AID 651785; in the data active means inhibition above about 49%;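 further: CHO-Ga16 host cells challenged with agonist PEA near its EC80; 0% = agonist at EC80 plus vehicle and 100% = vehicle with no agonist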
# Ga16 ag counter-1 – counter-screen for TAAR1 antagonists: nonselective Ga16 agonists; shares compounds with TAAR1 antagonist; Ga16-expressing cells, calcium fluorescence, agonist counterscreen; activation, % at 3 µM; hit rate 18% among 2,400; AID 651953; in the data active means activation above about 12%;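 further: 0% = vehicle wells and 100% = saturating stimulus response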
# TAAR1 ag counter – activates human TAAR1 in antagonist counter-screen; shares compounds with TAAR1 antagonist; hTAAR1 cell line, fluorescence activation, agonist mode; activation, % at 3 µM; hit rate 2% among 2,400; in the data active means activation above about 37%;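 further: CHO cells stably expressing TAAR1 with calcium dye readout; 0% = DMSO vehicle and 100% = full agonist response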
# TAAR1 ag confirm – human TAAR1 agonism, confirmed. shares compounds with TAAR1 agonist. CHO RD-HGA16 TAAR1, Fluo-8 calcium fluorescence; scaled: DMSO 0%, maximal phenethylamine 100%. activation, % at 3 µM. hit rate 82% among 2,400. AID 651783;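 active means activation above a cutoff set at the run's mean compound activation plus 3 SD, cut at about 39% in these data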
# Ga16 ag counter-2 – nonselective agonism, TAAR1 counter-screen; shares compounds with TAAR1 agonist; AID 651787; activation, % at 3 µM; CHO-Ga16 parental, Fluo-8 calcium fluorescence; normalized to maximal ATP response, DMSO zero; hit rate 50% among 2,400;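 active means activation above the run cutoff, the mean activation over all tested wells plus 3 SD, cut at about 12% in these data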;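 further: 0% = DMSO wells and 100% = maximal ATP response on the peak over basal ratio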
# TAAR1 desens – counter-screen for human TAAR1 agonists: agonists that desensitize TAAR1. shares compounds with TAAR1 agonist. CHO RD-HGA16 hTAAR1, Fluo-8 calcium, beta-PEA response inhibition. inhibition, % at 3 µM. hit rate 46% among 2,400;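 active means inhibition above the run cutoff, the mean inhibition of all test compounds plus 3 SD, cut at about 49% in these data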;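 further: beta-PEA stimulus applied at its EC80; loss of beta-PEA calcium signal after compound pretreatment read as receptor desensitization; 0% = DMSO with beta-PEA at EC80 and 100% = DMSO alone without agonist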
# Ga16 nonsel ant – nonselective Ga16 antagonist in TAAR1 agonist counter-screen. shares compounds with TAAR1 agonist. CHO-Ga16 ATP-induced calcium, Fluo-8 fluorescence. inhibition, % at 3 µM. hit rate 39% among 2,400. AID 651952;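 active means inhibition above the plate's mean compound inhibition plus 3 SD, computed per plate, cut at about 22% in these data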;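 further: 0% = EC80 ATP with DMSO and 100% = DMSO wells without ATP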
# An asterisk follows results filed as active; nt = not tested or not shown. Only some compounds are listed: those with a hit (about 3.9% of all), similar ones and a draw of the others.
SMILES,M1 PAM,m5-HT2A agonist,CHRM1 antagonist,M1 ag,TAAR1 antagonist,TAAR1 agonist,nonsel antag count,TAAR1 antag conf,Ga16 ag counter-1,TAAR1 ag counter,others
Cc1ccccc1CCNCc1cc2cccc(C)c2[nH]c1=O,12.8,12.4,-2.1,3.2,85.9*,107.7*,nt,nt,nt,nt,TAAR1 ag confirm=112.4*;Ga16 ag counter-2=16.5*;TAAR1 desens=98.3*;Ga16 nonsel ant=7.4
CC(C)c1ccc(N=Cc2c(O)n(C3CC3)c(=S)[nH]c2=O)cc1,-6.2,4.4,12.6,-0.3,8.1,1.8,nt,nt,nt,nt,
CSc1ccc(CNC2CN3CCC2CC3)cc1 (configuration not stated),2.1,0.7,-10.9,-12.2,-8.5,15.6,nt,nt,nt,nt,
O=C1NC(=S)NC(=O)C1=Cc1ccc(OCC(=O)N2CCCC2)cc1,5.0,2.5,-7.3,-1.5,2.6,0.3,nt,nt,nt,nt,
CN1/C(=C\C=C2C(=O)NC(=O)NC2=O)C(C)(C)c2ccccc21,-9.3,11.7,15.1,28.6*,33.9,85.8*,nt,nt,nt,nt,TAAR1 ag confirm=21.2;Ga16 ag counter-2=26.6*;TAAR1 desens=21.9;Ga16 nonsel ant=25.3*
CCCC1(CC(C)CC)C(=O)NC(=O)NC1=O (configuration not stated),0.2,-3.7,-7.7,-3.5,4.1,51.3*,nt,nt,nt,nt,TAAR1 ag confirm=78.3*;Ga16 ag counter-2=-0.4;TAAR1 desens=25.2;Ga16 nonsel ant=9.9
O=C(Cc1ccccc1)OC(COCc1ccccc1)CN1CCOCC1 (configuration not stated),-1.3,1.8,-14.7,-3.9,6.2,3.2,nt,nt,nt,nt,
CCCCCCn1c(=O)c(C(=O)Nc2ncccc2C)c(O)c2ccccc21,2.7,3.7,4.4,6.4,73.6*,106.0*,nt,nt,nt,nt,TAAR1 ag confirm=54.5*;Ga16 ag counter-2=30.0*;TAAR1 desens=48.0;Ga16 nonsel ant=35.2*
C=C1[C@@H](C)[C@H]2[C@H](Cc3ccccc3)NC(=O)[C@]23OC(=O)/C=C/[C@H](O)CCC[C@@H](C)C/C=C/[C@H]3[C@@H]1O,-7.0,7.6,-3.8,-1.8,71.8*,20.1,32.0*,55.2*,11.3,12.7,
O=c1c2ccccc2nc(-c2ccccc2)n1-c1ccccc1,6.5,5.5,-11.2,-3.8,-4.3,9.0,nt,nt,nt,nt,
O=c1[nH]c2ccccc2n1C1CCN(C(CCc2ccccc2)c2nnnn2C2CCCCC2)CC1 (configuration not stated),2.5,0.8,-11.1,0.5,58.0*,9.3,26.2*,46.4,4.3,10.6,
CSCCC(c1nnnn1Cc1ccccc1)N1CCC(n2c(=O)[nH]c3ccccc32)CC1 (configuration not stated),-2.9,9.2,-13.3,-2.5,70.2*,17.4,22.2*,52.0*,10.7,29.0,
Cc1cccc(NP(=O)(Oc2ccccc2)Oc2ccccc2)c1C,-16.9,-10.2,29.8*,-2.8,73.4*,5.5,23.9*,44.2,5.9,3.3,
c1ccc(-c2nc3ccccc3nc2-c2ccc(CN3CCC(n4nnc5ccccc54)CC3)cc2)cc1,nt,nt,nt,nt,51.5*,1.5,15.5,31.8,0.2,-1.9,
Cc1cccc(C)c1-n1nnnc1C(C1CC1)N1CCC(n2c(=O)[nH]c3ccccc32)CC1 (configuration not stated),-9.3,1.7,-3.8,-1.2,18.8,1.6,nt,nt,nt,nt,
Cc1cccc(OP(N)(=O)Oc2cccc(C)c2)c1,0.0,4.0,3.5,-1.1,5.7,4.7,nt,nt,nt,nt,
COc1cc(CCN)ccc1O,-2.1,5.3,-21.6,-2.6,31.2,89.9*,nt,nt,nt,nt,TAAR1 ag confirm=86.8*;Ga16 ag counter-2=3.6;TAAR1 desens=66.7*;Ga16 nonsel ant=7.0
O=C1CN(C(=O)COC(=O)Cc2ccccc2)c2ccccc2N1,7.5,-1.1,-9.5,-1.4,7.9,8.0,nt,nt,nt,nt,
Cc1ccccc1N1CCN(C2CCCN(C(=O)COc3ccccc3)C2)CC1 (configuration not stated),-5.4,-8.6,-4.0,-4.9,-22.8,3.9,nt,nt,nt,nt,
O=c1[nH]c2ccccc2n1C1CCN(C(c2nnnn2C2CCCC2)C2CC2)CC1 (configuration not stated),-4.2,6.7,8.5,4.4,39.7,25.8,nt,nt,nt,nt,
CCCCCCCn1c(=O)c(C(=O)Nc2cnccn2)c(O)c2ccccc21,11.7,-1.9,-19.3,-4.2,-18.2,1.1,nt,nt,nt,nt,
CC(=O)C1(c2ccccc2)CCN(C(=O)C2CCC(=O)N(CCc3cccc(F)c3)C2)CC1 (configuration not stated),-6.9,-0.2,9.0,-0.7,61.1*,14.9,21.3,45.1,8.0,7.6,
O=c1[nH]c2ccccc2n1C1CCN(C(c2cccs2)c2nnnn2Cc2ccccc2)CC1 (configuration not stated),2.4,3.0,-5.8,-1.5,33.1,9.5,nt,nt,nt,nt,
CCCCn1nc(C)c(C(=O)O)c1Cl,11.4,-0.6,-20.2,-2.7,-13.3,-2.3,nt,nt,nt,nt,
COC(=O)C1=C(c2ccc(F)cc2OCc2ccccc2)C[C@@H]2CC[C@H]1N2C(=O)NCc1ccc([N+](=O)[O-])cc1,-7.5,-9.5,19.5,-4.5,57.9*,6.2,27.3*,32.8,2.1,-2.6,
CC(C)(C)n1nnnc1C(CCc1ccccc1)N1CCC(n2c(=O)[nH]c3ccccc32)CC1 (configuration not stated),12.5,9.6,-14.0,11.1,40.9,18.9,nt,nt,nt,nt,
CC(=O)c1ccc2c(c1)C1C(Cl)C(Sc3ccccc3[N+](=O)[O-])CC1C(c1ccccc1[N+](=O)[O-])N2 (configuration not stated),-3.6,3.3,0.4,-3.9,58.5*,8.7,34.4*,45.5,6.7,4.2,
COc1ccccc1OP(=O)(Nc1ccc(Br)cc1)Oc1ccccc1OC,-2.6,-2.1,10.1,-1.1,78.3*,9.5,30.2*,55.8*,6.9,7.3,
COc1cc(O)cc2c1C(=O)O[C@@H](C)CCCC(=O)CCCCC2,6.3,-10.7,-18.3,-2.1,19.3,62.2*,nt,nt,nt,nt,TAAR1 ag confirm=30.4;Ga16 ag counter-2=9.6;TAAR1 desens=9.5;Ga16 nonsel ant=18.2
COCCO[C@H]1CC[C@@]2(C)C(=CCC3C2CC[C@@]2(C)C3CC[C@]2(C)O)C1 (some centres not stated),-10.4,-2.1,7.0,-1.3,2.8,3.6,nt,nt,nt,nt,
